NF-kB expr up – NF-kB expression increase, human neuronal cells; fold change at 12.5 µM; 190,000 tested, 1.6% active; NF-kB reporter expression; active compounds read high; in the data active means fold change above about 3.3
C8 TRAIL sens – caspase-8 TRAIL sensitization | NB7+C8 cells + TRAIL, ATPlite viability luminescence | inhibition (viability loss, TRAIL sensitization), % at 10 µM | 360,000 tested, 1% active | AID 624354;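 active means compounds causing at least 50% loss of cell viability in the single-dose screen, relative to plate controls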
APP 5'UTR act – activates APP 5'UTR luciferase reporter | SH-SY5Y APP 5'UTR luciferase reporter, luminescence; zero percent = DMSO vehicle wells | activation, % at 2 µM | 190,000 tested, 1% active;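 active means activation above a set limit, based on mean plus 3 SD of controls, cut at about 140% in these data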
FLuc act counter – affects firefly luciferase, flagging false hits in luciferase stimulation screens. P08659. 200,000 tested, under 10 active. ATPlite luciferase biochemical, luminescence, 10 min; 0 = ATP-free wells, 1 = DMSO control. activation factor at 10 µM;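 active means luciferase activation factor, scaled between plate controls, of at least 2 with compound at 10 µM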
Target sequence (P08659 whole entry, looked up): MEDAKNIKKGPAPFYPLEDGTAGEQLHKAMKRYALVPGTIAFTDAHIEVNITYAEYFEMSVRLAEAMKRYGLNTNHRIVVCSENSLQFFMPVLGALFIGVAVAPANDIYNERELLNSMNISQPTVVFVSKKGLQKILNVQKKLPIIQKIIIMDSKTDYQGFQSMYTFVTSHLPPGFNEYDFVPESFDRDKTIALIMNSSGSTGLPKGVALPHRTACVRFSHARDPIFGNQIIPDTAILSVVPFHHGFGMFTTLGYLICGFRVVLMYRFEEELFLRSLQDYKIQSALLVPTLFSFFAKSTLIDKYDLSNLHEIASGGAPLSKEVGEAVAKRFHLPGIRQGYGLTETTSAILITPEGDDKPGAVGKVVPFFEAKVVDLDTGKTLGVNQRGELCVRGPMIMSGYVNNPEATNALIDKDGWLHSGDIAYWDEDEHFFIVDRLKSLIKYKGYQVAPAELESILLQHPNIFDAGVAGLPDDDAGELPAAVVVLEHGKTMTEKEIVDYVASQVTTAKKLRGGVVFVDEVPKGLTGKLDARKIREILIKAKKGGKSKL
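System: cell-free luciferase reagent; medium: PBS as buffer for the ATP substrate; doses: test compounds dosed from 2 mM stocks in 100% DMSO; incubation: 10 min, room temperature; measured by: luminescence from luciferase reaction; read-out: luciferase activation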
PPC-1+TRAIL kill – PPC-1 cancer cell killing with TRAIL present | PPC-1 cells + TRAIL, ATPLite viability luminescence | cell killing (% activity), % at 4 µM or 5 µM | 220,000 tested, 0.41% active | AID 1443;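 active means cell killing above 50% in the first pass at 4 µM, then a duplicate retest at 5 µM averaging 50% or more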
FLuc inhib CS – Photinus pyralis luciferase inhibition counter-screen; P08659; ATPLite firefly luciferase biochemical luminescence, 10 min; inhibition, % at 10 µM; 200,000 tested, 1.5% active; AID 1006;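 active means inhibition above about 50% when tested at 10 µM, limit read from the data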
Hits are given with their value. Compounds with a hit are over-represented: about 2.2% of the library has one in this group of screens.

Results for COc1ccc2c(=O)c(-c3ccc(OC)c(OC)c3)coc2c1 ?
NF-kB expr up: inactive; C8 TRAIL sens: inactive; APP 5'UTR act: inactive; FLuc act counter: inactive; PPC-1+TRAIL kill: inactive; FLuc inhib CS: inactive

How did Cc1ccc(-c2cc(C(=O)NCCCN3CCOCC3)no2)cc1 do in these assays?
NF-kB expr up: inactive; C8 TRAIL sens: inactive; APP 5'UTR act: inactive; FLuc act counter: inactive; PPC-1+TRAIL kill: inactive; FLuc inhib CS: inactive

Results for O=C(Nc1nnc(SCC(=O)N2CCCc3ccccc32)s1)c1ccc2ccccc2c1 ?
NF-kB expr up: inactive; C8 TRAIL sens: 83; APP 5'UTR act: inactive; FLuc act counter: inactive; PPC-1+TRAIL kill: 64; FLuc inhib CS: 92

Results for Cc1ccc(-n2[nH]c(C)c(C=Nc3ccc4[nH]c(=O)[nH]c4c3)c2=O)cc1C ?
NF-kB expr up: inactive; C8 TRAIL sens: 51; APP 5'UTR act: inactive; FLuc act counter: inactive; PPC-1+TRAIL kill: inactive; FLuc inhib CS: inactive

How did CCSc1ccc(-c2cc(NC=O)c3ncc(-c4cccc(C(=O)NCCN(C)C)c4)n3c2)cc1 do in these assays?
C8 TRAIL sens: 79

How did COc1ccccc1CNC(=O)COC(=O)C12CC3CC(CC(O)(C3)C1)C2 do in these assays?
C8 TRAIL sens: inactive

How did CC(=O)Nc1cc(-c2cccc(C(=O)NCCN(C)C)c2)cn2c(-c3cccc(C(F)(F)F)c3)cnc12 do in these assays?
C8 TRAIL sens: 65

How did N=C1C(c2nc3ccccc3[nH]2)=C(O)CN1NC(=O)COc1cccc(F)c1 do in these assays?
NF-kB expr up: inactive; APP 5'UTR act: inactive; FLuc act counter: inactive; PPC-1+TRAIL kill: inactive; FLuc inhib CS: inactive

What do the screens show for `N/C(=N\OC(=O)c1ccc(Br)o1)c1ccccn1`?
NF-kB expr up: 3.68; C8 TRAIL sens: inactive; APP 5'UTR act: 149.2; FLuc act counter: inactive; PPC-1+TRAIL kill: inactive; FLuc inhib CS: 78.5

Results for COc1ccccc1/C=C/C=N/NC(=O)c1ccccn1 ?
NF-kB expr up: 4.6; C8 TRAIL sens: inactive; APP 5'UTR act: inactive; FLuc act counter: inactive; PPC-1+TRAIL kill: inactive; FLuc inhib CS: inactive

Results for O=C(Nc1ccc(F)cc1)c1cccc2c1C(=O)N(CC1CCCO1)C2 (stereo unspecified) ?
C8 TRAIL sens: inactive

Results for CCCc1nc2nc(C)c(NS(=O)(=O)c3ccc(C)c(C)c3)c(=O)n2[nH]1 ?
C8 TRAIL sens: inactive

How did COc1cccc(C(=O)N(c2ccc(C)cc2)C2C=CS(=O)(=O)C2)c1 (stereo unspecified) do in these assays?
NF-kB expr up: inactive; C8 TRAIL sens: inactive; APP 5'UTR act: inactive; FLuc act counter: inactive; PPC-1+TRAIL kill: inactive; FLuc inhib CS: inactive

How did O=C1CC(NS(=O)(=O)c2cccnc2)CN1c1ccc(Cl)cc1 (stereo unspecified) do in these assays?
C8 TRAIL sens: inactive

Results for COc1cc(/C=N/NC(=O)c2ccncc2)cc(OC)c1OC ?
C8 TRAIL sens: inactive

How did CC(C)(C)C(=O)Nc1ccc(NC(=O)c2ccco2)nc1 do in these assays?
C8 TRAIL sens: 95

What do the screens show for `CC(C)(C)c1ccc(-c2cc(-c3ccccc3O)[nH]n2)cc1`?
C8 TRAIL sens: inactive

Results for CCOC(=O)c1ccccc1N/C=C/C(=O)c1ccccc1 ?
C8 TRAIL sens: inactive; APP 5'UTR act: inactive

What do the screens show for `O=C(O)c1ccc(/C=N/NC(=O)c2ccc3c(c2)OCCO3)cc1`?
C8 TRAIL sens: inactive

Results for O=C(c1ccc(F)cc1)n1ccc(-c2cnc(-c3ccccc3)s2)n1 ?
NF-kB expr up: 3.62; C8 TRAIL sens: inactive; APP 5'UTR act: inactive; FLuc act counter: inactive; PPC-1+TRAIL kill: inactive; FLuc inhib CS: inactive

How did COc1ccccc1/C=N/NC(=O)c1csc(C)c1C do in these assays?
NF-kB expr up: inactive; C8 TRAIL sens: inactive; APP 5'UTR act: inactive; FLuc act counter: inactive; PPC-1+TRAIL kill: inactive; FLuc inhib CS: 71

What do the screens show for `CC1=[N+](C)N(c2ccccc2)C(=O)C1N=Cc1c(Cl)cccc1Cl` (stereo unspecified)?
NF-kB expr up: inactive; C8 TRAIL sens: inactive; APP 5'UTR act: inactive; FLuc act counter: inactive; PPC-1+TRAIL kill: inactive; FLuc inhib CS: inactive

What do the screens show for `Nc1cccc2c1C(=O)N(C(=O)c1ccco1)C2=O`?
C8 TRAIL sens: inactive; PPC-1+TRAIL kill: inactive

What do the screens show for `S=C(Nc1ccccn1)c1ccccn1`?
NF-kB expr up: 19.7; C8 TRAIL sens: inactive; APP 5'UTR act: inactive; FLuc act counter: inactive; PPC-1+TRAIL kill: inactive; FLuc inhib CS: inactive

Results for CC(C)(C)NS(=O)(=O)c1ccc(NC(=O)C2CC(=O)N(CCc3ccc(F)cc3)C2)cc1 (stereo unspecified) ?
C8 TRAIL sens: inactive

Results for CCCCOC(=O)Nc1ccc(N(C)C)cc1 ?
NF-kB expr up: 4.03; C8 TRAIL sens: inactive; APP 5'UTR act: 171.3; FLuc act counter: inactive; PPC-1+TRAIL kill: inactive; FLuc inhib CS: inactive

Results for O=C(NC1CCCC1)c1cc(-c2cccs2)on1 ?
NF-kB expr up: 9.7; C8 TRAIL sens: inactive; APP 5'UTR act: inactive; FLuc act counter: inactive; PPC-1+TRAIL kill: inactive; FLuc inhib CS: inactive

How did COc1ccc(C(=O)Nc2nnc(-c3ccco3)s2)cc1 do in these assays?
NF-kB expr up: 4.82; C8 TRAIL sens: 59.4; FLuc act counter: inactive; PPC-1+TRAIL kill: inactive; FLuc inhib CS: 62.4

What do the screens show for `Cc1c(N(C(=O)Cc2cccs2)C2(C(=O)NC3CCCC3)CCCCC2)c(=O)n(-c2ccccc2)n1C`?
NF-kB expr up: 4.1; C8 TRAIL sens: inactive; APP 5'UTR act: inactive; FLuc act counter: inactive; PPC-1+TRAIL kill: inactive; FLuc inhib CS: inactive

What do the screens show for `COc1cccc(/C=N/Nc2ncnc(N)c2[N+](=O)[O-])c1OC`?
NF-kB expr up: inactive; C8 TRAIL sens: inactive; APP 5'UTR act: inactive; FLuc act counter: inactive; PPC-1+TRAIL kill: inactive; FLuc inhib CS: 78

Results for CCc1cc(CNC(=O)CCc2nnc(CCCc3ccccc3)o2)on1 ?
NF-kB expr up: 3.4; C8 TRAIL sens: inactive; APP 5'UTR act: inactive; FLuc act counter: inactive; PPC-1+TRAIL kill: inactive; FLuc inhib CS: inactive

Results for Cc1cccc(N2CCN(C(=O)C(Cc3ccccc3)n3cccc3)CC2)c1C (stereo unspecified) ?
NF-kB expr up: inactive; C8 TRAIL sens: inactive; APP 5'UTR act: inactive; FLuc act counter: inactive; PPC-1+TRAIL kill: inactive; FLuc inhib CS: inactive

Results for Brc1ccccc1-c1nnc(CSc2nnnn2-c2ccccc2)o1 ?
NF-kB expr up: inactive; C8 TRAIL sens: inactive; APP 5'UTR act: inactive; FLuc act counter: inactive; PPC-1+TRAIL kill: inactive; FLuc inhib CS: inactive

How did COc1ccccc1N(C(=O)Cn1nnc(-c2ccc(C)o2)n1)C(C(=O)NC1CCCC1)c1ccncc1 (stereo unspecified) do in these assays?
C8 TRAIL sens: inactive

Results for O=C1C(C=NCCN2CCOCC2)=C(O)c2ccccc21 ?
NF-kB expr up: inactive; C8 TRAIL sens: inactive; APP 5'UTR act: inactive; FLuc act counter: inactive; PPC-1+TRAIL kill: inactive; FLuc inhib CS: inactive

Results for CCN(C(=O)COC(=O)c1cc(-c2ccc3cc(OC)ccc3c2)nc2ccccc12)C1CCS(=O)(=O)C1 (stereo unspecified) ?
NF-kB expr up: inactive; APP 5'UTR act: inactive; FLuc act counter: inactive; PPC-1+TRAIL kill: 83; FLuc inhib CS: 76

How did CCC(=O)Nc1ccc(C(=O)OCc2ccccc2)cc1 do in these assays?
NF-kB expr up: inactive; C8 TRAIL sens: inactive; APP 5'UTR act: inactive; FLuc act counter: inactive; PPC-1+TRAIL kill: inactive; FLuc inhib CS: inactive
